Source: ChEMBL document CHEMBL4196186, “Absolute Configurations and Bioactivities of Guaiane-Type Sesquiterpenoids Isolated from Pogostemon cablin” (J Nat Prod, 2018)
In brackets after ≈: the same amount, converted by molar mass. Activity calls are given as the source filed them. No cut-off for these calls is given here.

What was measured:
Thoracic aorta [1] = assay: Vasorelaxant activity in Sprague-Dawley rat thoracic aortic ring assessed as inhibition of KCl-induced contraction at 50 uM; format: functional, tissue-based
Method in brief: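 Rat aortic rings contracted with KCl; relaxation measured with test agent at a single concentration of 50 μM. Methoxyverapamil and phentolamine mesylate were the positive controls.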

Staphylococcus aureus [2] = assay: Antibacterial activity against Staphylococcus aureus ATCC 25923 after 24 hrs by double dilution method; format: functional, organism-based
Escherichia coli = assay: Antibacterial activity against Escherichia coli ATCC 25922 after 24 hrs by double dilution method; format: functional, organism-based
A549 = assay: Cytotoxicity against human A549 cells after 48 hrs by MTT assay; format: functional, cell-based; conditions: A549, 48 h
Staphylococcus aureus [3] = assay: Antibacterial activity against methicillin-resistant Staphylococcus aureus ATCC 43300 after 24 hrs by double dilution method; format: functional, organism-based
MCF7 = assay: Cytotoxicity against human MCF7 cells after 48 hrs by MTT assay; format: functional, cell-based; conditions: MCF7, 48 h
[4] = Cytotoxicity against human […] cells after 48 hrs by MTT assay; format: functional, cell-based
SGC-7901 = assay: Cytotoxicity against human SGC7901 cells after 48 hrs by MTT assay; format: functional, cell-based; conditions: SGC-7901, 48 h
PC-12 [5] = assay: Neuroprotective activity against glutamate-induced cell damage in rat PC12 cells assessed as cell viability at 50 uM pretreated followed by glutamate challenge and measured after 24 hrs by MTT assay (reference value: 49.14 +/- 3.15%); format: functional; conditions: read-out: Activity
Candida albicans = assay: Antifungal activity against Candida albicans CMCC 98001 after 24 hrs by double dilution method; format: functional; conditions: CMCC 98001, 24 h
Thoracic aorta [6] = assay: Vasorelaxant activity in Sprague-Dawley rat thoracic aortic ring assessed as inhibition of KCl-induced contraction; format: functional, tissue-based
Method in brief: (§1)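 Rat aortic rings precontracted with phenylephrine (PHE) or KCl; relaxation measured over a range of concentrations and EC50 derived. Positive controls were phentolamine mesylate and methoxyverapamil.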

Thoracic aorta [7] = assay: Vasorelaxant activity in Sprague-Dawley rat thoracic aortic ring assessed as inhibition of phenylephrine-induced contraction; format: functional, tissue-based; method in brief: as §1
PC-12 [8] = assay: Neuroprotective activity against glutamate-induced cell damage in rat PC12 cells assessed as increase in cell viability at 10 uM pretreated followed by glutamate challenge and measured after 24 hrs by MTT assay; format: functional, cell-based

## C=C(C)[C@@H]1CCC(C)=C2C(=O)C=C(C)[C@@H]2C1
Thoracic aorta [1]
  inhibition: inactive
Staphylococcus aureus [2]
  Activity: inactive
Escherichia coli
  Activity: inactive
A549
  IC50: > 50 µM
Staphylococcus aureus [3]
  Activity: inactive
MCF7
  IC50: > 50 µM
[4]
  IC50: > 50 µM
SGC-7901
  IC50: > 50 µM

## C=C(C)[C@@H]1CC[C@H](C)[C@]23CC[C@](C)(O)[C@@]2(C1)O3
Thoracic aorta [1]
  inhibition: inactive
Staphylococcus aureus [2]
  Activity: inactive
Escherichia coli
  Activity: inactive
PC-12 [5]
  viability at 50 µM: 65.5%
A549
  IC50: > 50 µM
Staphylococcus aureus [3]
  Activity: inactive
MCF7
  IC50: > 50 µM
[4]
  IC50: > 50 µM
SGC-7901
  IC50: > 50 µM

## C=C(C)[C@@H]1CC[C@H](C)[C@@H](CCC(C)=O)C(=O)C1
Thoracic aorta [1]
  inhibition: inactive
Staphylococcus aureus [2]
  Activity: inactive
Escherichia coli
  Activity: inactive
PC-12 [5]
  viability at 50 µM: 75.7%
A549
  IC50: > 50 µM
Staphylococcus aureus [3]
  Activity: inactive
MCF7
  IC50: > 50 µM
[4]
  IC50: > 50 µM
SGC-7901
  IC50: > 50 µM

## C=C(C)[C@@H]1C[C@@H](O)C(=C)C2=CC[C@H](C)[C@@H]2C1
Thoracic aorta [1]
  inhibition: inactive
Staphylococcus aureus [2]
  Activity: inactive
Escherichia coli
  Activity: inactive
A549
  IC50: > 50 µM
Staphylococcus aureus [3]
  Activity: inactive
MCF7
  IC50: > 50 µM
[4]
  IC50: > 50 µM
SGC-7901
  IC50: > 50 µM

## C=C(C)[C@@H]1CC[C@](C)(O)[C@@H]2CC[C@H](C)[C@]2(O)C1
Thoracic aorta [1]
  inhibition: inactive
Staphylococcus aureus [2]
  Activity: inactive
Escherichia coli
  Activity: inactive
PC-12 [5]
  viability at 50 µM: 66.1%
A549
  IC50: > 50 µM
Staphylococcus aureus [3]
  Activity: inactive
MCF7
  IC50: > 50 µM
[4]
  IC50: > 50 µM
SGC-7901
  IC50: > 50 µM

## C=C(C)[C@@H]1CCC(=C)[C@]2(O)[C@@H](O)C[C@H](C)[C@@H]2C1
Staphylococcus aureus [2]
  Activity: inactive
Candida albicans
  MIC: 500 µM (≈ 118 µg/mL)
Escherichia coli
  Activity: inactive
A549
  IC50: > 50 µM
Thoracic aorta [6]
  inhibition: Dose-dependent effect
Staphylococcus aureus [3]
  Activity: inactive
Thoracic aorta [7]
  EC50: 5.4 µM
  inhibition: Dose-dependent effect
MCF7
  IC50: > 50 µM
[4]
  IC50: > 50 µM
SGC-7901
  IC50: > 50 µM

## C=C(C)[C@@H]1CC[C@H](C)[C@@]23O[C@]2(C1)[C@@H](C)C[C@H]3O
Staphylococcus aureus [2]
  Activity: inactive
Candida albicans
  MIC: 300 µM (≈ 70.9 µg/mL)
Escherichia coli
  Activity: inactive
A549
  IC50: > 50 µM
Thoracic aorta [6]
  EC50: 24.2 µM
  inhibition: Dose-dependent effect
Staphylococcus aureus [3]
  Activity: inactive
Thoracic aorta [7]
  EC50: 1.6 µM
  inhibition: Dose-dependent effect
MCF7
  IC50: > 50 µM
[4]
  IC50: > 50 µM
SGC-7901
  IC50: > 50 µM

## C=C(C)[C@@H]1CC[C@H](C)[C@H](CCC(C)=O)C(=O)C1
Staphylococcus aureus [2]
  Activity: inactive
Escherichia coli
  Activity: inactive
PC-12 [5]
  viability at 50 µM: 78.7%
A549
  IC50: > 50 µM
Thoracic aorta [6]
  inhibition: Active
Staphylococcus aureus [3]
  Activity: inactive
MCF7
  IC50: > 50 µM
[4]
  IC50: > 50 µM
SGC-7901
  IC50: > 50 µM

## C=C(C)[C@@H]1CC[C@@](C)(O)C2=C[C@@H](O)[C@H](C)[C@@H]2C1
Thoracic aorta [1]
  inhibition: inactive
Staphylococcus aureus [2]
  Activity: inactive
Escherichia coli
  Activity: inactive
A549
  IC50: > 50 µM
Staphylococcus aureus [3]
  Activity: inactive
MCF7
  IC50: > 50 µM
[4]
  IC50: > 50 µM
SGC-7901
  IC50: > 50 µM

## COCCOC(=O)C1=C(C)NC(C)=C(C(=O)OC(C)C)C1c1cccc([N+](=O)[O-])c1 (centres undefined)
PC-12 [8]
  Activity: Active
